Experiment: Toxicity liver stage against HepG2, at 10uM
Type: cell-based
Design: test concentration 10 uM, cell line HepG2-A16-CD81EGFP
Details: human, HepG2-A16-CD81EGFP cells; read-out: INHIBITION
Outline: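 Uninfected HepG2-A16-CD81EGFP cells, 3 × 10^3 per well, 1536-well, plated on prespotted compound at 10 μM final, parasite-free screening media added to match infected plates; puromycin 10 μM positive, DMSO 0.5% negative; run in parallel with 48 h PbLuc assay at 37 °C, 5% CO2; viability by CellTiter-Glo luminescence, normalized to controls.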

CS(=O)(=O)C1=C(O)C(=O)N(c2ccccc2)C1c1ccccc1 (configuration not stated)
cytotoxicity at 10 µM: -1.06%

COc1cccc(NC(=O)C2CC(=O)n3cnnc3S2)c1 (configuration not stated)
cytotoxicity at 10 µM: 2.27%

COc1cccc2c1ccn2CCNC(C)=O
cytotoxicity at 10 µM: 1.89%

COc1ccc2c(c1)c(C(=O)Nc1n[nH]c(C(C)C)n1)cn2C(C)C
cytotoxicity at 10 µM: -26.8%

Cn1c(C(F)(F)F)nn(CCNC(=O)Nc2ccccc2Cl)c1=O
cytotoxicity at 10 µM: 13.4%

Cc1ncn(CCNC(=O)Nc2ccc(F)c(Cl)c2)c(=O)c1C
cytotoxicity at 10 µM: -2.93%

Cc1nsc(C(=O)NCCc2ccc(Cl)cc2)n1
cytotoxicity at 10 µM: 2.09%

O=C(Cc1ccsc1)N1CCC2(CCCN(CC3CCOCC3)C2)C1 (configuration not stated)
cytotoxicity at 10 µM: -135%

CCOCC1CN(C(=O)c2ccoc2)Cc2nn(C)cc21 (configuration not stated)
cytotoxicity at 10 µM: 0.254%

COCC(=O)N1CCC2(CCN(c3cnn(C)c3)C2=O)C1 (configuration not stated)
cytotoxicity at 10 µM: 0.486%

CCN1CC2(CC1=O)CN(C(=O)c1ccoc1)CCN(C(=O)N(C)C)C2 (configuration not stated)
cytotoxicity at 10 µM: 4.26%

O=C(c1ccccc1)N1CC(C(=O)N2CCOCC2)C2(CCOCC2)C1 (configuration not stated)
cytotoxicity at 10 µM: 3.07%

Cn1ncc2c1C(COCC1CC1)CN(C(=O)Cc1ccsc1)C2 (configuration not stated)
cytotoxicity at 10 µM: 10.1%

CC(C)CCNC(=O)C1CCN(c2ccc3nnc(C(C)C)n3n2)CC1
cytotoxicity at 10 µM: 1.68%

COc1cccc2c3c(c(=O)[nH]c12)CCO3
cytotoxicity at 10 µM: 5.57%

CN(C)C(=O)c1nc2c(s1)CCN(C(=O)c1ccc(Cl)cc1)CC2
cytotoxicity at 10 µM: -14.2%

CC(C)(C)NC(=O)c1ccn(COc2c(Cl)cccc2Cl)n1
cytotoxicity at 10 µM: 3.02%

Fc1ccccc1NCc1nc2n(n1)CCCCC2
cytotoxicity at 10 µM: 2.02%

COc1cc(C(F)(F)F)sc1C(=O)O
cytotoxicity at 10 µM: -3.29%

CCn1nc(CNC(C)(C)CO)c(-c2ccccc2)n1
cytotoxicity at 10 µM: 8.96%

Cc1nc(N2CCOCC2)ncc1-c1cc(O)nc(N2CCCCC2)n1
cytotoxicity at 10 µM: 6.2%

Cc1cnc2[nH]c(C(F)(F)F)c(CN3CCSCC3)c2c1
cytotoxicity at 10 µM: 13.3%

Cc1cc(C)nc(C2CCCN2C(=O)c2cnccn2)n1 (configuration not stated)
cytotoxicity at 10 µM: 3.74%

CNc1nccnc1C1CN(Cc2ccc3[nH]ccc3c2)CCO1 (configuration not stated)
cytotoxicity at 10 µM: -2.52%

CCc1nccn1-c1cccc(C2CCN(C(=O)COC)CC2)n1
cytotoxicity at 10 µM: -14.9%

CS(=O)(=O)N1CCCC1Cn1cccn1 (configuration not stated)
cytotoxicity at 10 µM: -10.2%

O=C(O)c1ccccc1CN1CCOC(CCc2ccncn2)C1 (configuration not stated)
cytotoxicity at 10 µM: -20.6%

Cc1nn(C)cc1CN1CCC(C2Nc3ccccc3S(=O)(=O)N2)CC1 (configuration not stated)
cytotoxicity at 10 µM: -2.19%

CN(C)CCOc1ccccc1N1CCN(C(=O)C(C)(C)C#N)CC1
cytotoxicity at 10 µM: 11.4%

Cn1ccnc1C(O)(CCNCc1ccco1)C(F)(F)F (configuration not stated)
cytotoxicity at 10 µM: 1.66%

CSCC(C)C(=O)NCc1c(C)nc2cc(=O)[nH]n2c1C (configuration not stated)
cytotoxicity at 10 µM: -16.3%

CNS(=O)(=O)CC1CCCN1c1ccc(Br)cn1 (configuration not stated)
cytotoxicity at 10 µM: 3.1%

CCN(CC)C(CNC(=O)c1cccnc1-n1cncn1)c1ccsc1 (configuration not stated)
cytotoxicity at 10 µM: -146%

NS(=O)(=O)CCNC(=O)c1ccc(OCc2ccccc2)nc1
cytotoxicity at 10 µM: 6.85%

O=C(Cc1ccon1)N1CCN(c2ccncc2Cl)CC1
cytotoxicity at 10 µM: -2.47%

CN1N=C(C(=O)N2CCCN(c3ncccc3C#N)CC2)CCC1=O
cytotoxicity at 10 µM: -1.8%

CN(Cc1cnn(C)c1)S(=O)(=O)N1CCCCC1
cytotoxicity at 10 µM: -3.38%

Cc1cc(C)n(CC2CCCCN2CC(=O)Nc2c(C)n[nH]c2C)n1 (configuration not stated)
cytotoxicity at 10 µM: -1.92%

NC(=O)CSc1ccccc1NC(=O)C1CCCCC1
cytotoxicity at 10 µM: -127%

N#CCCCOc1cccnc1NC(=O)CC1CCCCC1
cytotoxicity at 10 µM: 21.9%

CNC(=O)N1CCCCC1c1nnc2n1CCCC2 (configuration not stated)
cytotoxicity at 10 µM: -6.1%

COc1ccc(OC)c(-n2nnnc2SCC2CCCCO2)c1 (configuration not stated)
cytotoxicity at 10 µM: 11.7%

O=C(NC1CCCN(c2ccccc2Cl)C1)c1c[nH]nn1 (configuration not stated)
cytotoxicity at 10 µM: -1.58%

CS(=O)(=O)NC1CCCN(C(=O)Nc2ccccc2Cn2cccn2)C1 (configuration not stated)
cytotoxicity at 10 µM: 3.81%

CCNc1nc(C)c(C(=O)N(C)Cc2nc(CC)no2)s1
cytotoxicity at 10 µM: -6.02%

CCn1cc(S(=O)(=O)N2CCCC2c2ccc(C)o2)cn1 (configuration not stated)
cytotoxicity at 10 µM: 20.9%

Cc1ccc(C2CSCCN2C(=O)c2cccs2)o1 (configuration not stated)
cytotoxicity at 10 µM: 3.82%

Cc1cc(F)ccc1S(=O)(=O)N1CCN(C)c2ccncc21
cytotoxicity at 10 µM: 8.29%

N#Cc1ccc(-c2nnc(CSCCN3CCOCC3)o2)cc1
cytotoxicity at 10 µM: -5.08%

Cc1nn(C)c(C)c1C1CCCN1C(=O)Cc1cn2ccsc2n1 (configuration not stated)
cytotoxicity at 10 µM: -45.2%

CC(C)C(C)(C#N)NC(=O)Cn1cc(I)cn1 (configuration not stated)
cytotoxicity at 10 µM: 18.1%

CN(C)CCN(Cc1ccco1)C(=O)Cc1cn2ccsc2n1
cytotoxicity at 10 µM: 5.92%

c1coc(CN2C[C@H](OCC3CCOCC3)[C@H]3COC[C@H]32)c1
cytotoxicity at 10 µM: 0.127%

CS(=O)(=O)N[C@@H]1CCO[C@]2(CCN(C(=O)C3=CCCC3)C2)C1
cytotoxicity at 10 µM: 0.693%

CNc1nc(C(=O)N2CCC3(CCCN(CC4CC4)C3=O)C2)cs1 (configuration not stated)
cytotoxicity at 10 µM: 5.33%

CSCc1noc(C2CCC(=O)N(CCc3ccccc3)C2)n1 (configuration not stated)
cytotoxicity at 10 µM: -6.72%

Cc1ccc(NC2(C(=O)NC(C)c3ncn[nH]3)CCCC2)cc1 (configuration not stated)
cytotoxicity at 10 µM: 0.317%

COc1ccc(F)c(-c2ncccc2NC(=O)C(C)C)c1
cytotoxicity at 10 µM: 5.69%

CN(CCCOc1ccccc1Cl)C(=O)CN1CCCCCC1=O
cytotoxicity at 10 µM: -9.63%

CC(C)c1nc(N2CCC(N3CCSCC3)CC2)c2cnn(C)c2n1
cytotoxicity at 10 µM: -136%

O=C(NCCCn1ccnn1)C1CCCN(C2CCCC2)C1 (configuration not stated)
cytotoxicity at 10 µM: -6.03%

COc1ccc(C(=O)O)cc1-c1cccc2c1CCNC2
cytotoxicity at 10 µM: 0.979%

NCCc1n[nH]c(=O)n1-c1cccc(Cl)c1Cl
cytotoxicity at 10 µM: -2.38%

Cc1ncc(C(=O)N2CCC(N3CCc4ccccc4C3)CC2)c(O)n1
cytotoxicity at 10 µM: -0.745%

CN(Cc1cccc(-n2cccn2)c1)C(=O)c1ccnc(N)c1
cytotoxicity at 10 µM: -0.491%

Cc1c(-c2nc3cc(S(=O)(=O)N4CCCC4)ccc3n2C)cnn1C
cytotoxicity at 10 µM: 2.2%

CCn1nc(C)cc1S(=O)(=O)N1CCC2(CC(=O)NC2=O)C1 (configuration not stated)
cytotoxicity at 10 µM: 0.0942%

CN(c1ncccc1CNCc1ncc[nH]1)C1CCCCC1
cytotoxicity at 10 µM: -7.28%

CCN1CCC(CC(=O)N2CCN(c3ccccc3OC)CC2C)CC1 (configuration not stated)
cytotoxicity at 10 µM: -4.9%

CCOc1ccccc1C(C(=O)O)N(C)Cc1nc(C)c[nH]1 (configuration not stated)
cytotoxicity at 10 µM: -5.18%

Cc1nccn1CCCC(=O)N1CCN(c2cccnc2)CC1
cytotoxicity at 10 µM: -4.98%

COCCNS(=O)(=O)c1cccc2c1CN(C(=O)c1ccccc1)CC2
cytotoxicity at 10 µM: 5.54%

COCCC1(CO)CCCN(Cc2ccc(F)c(C)c2)C1 (configuration not stated)
cytotoxicity at 10 µM: -1.31%

Cc1cccc(CN2C[C@H]3OC(=O)N(CCCN4CCOCC4)[C@H]3C2)n1
cytotoxicity at 10 µM: -6.85%

CN1CCCC(c2n[nH]c3ncccc23)C1 (configuration not stated)
cytotoxicity at 10 µM: -3.35%

CCc1nnc2n1CCN(C(=O)c1cc3c(F)cccc3[nH]1)C2
cytotoxicity at 10 µM: 6.41%

CCn1cnnc1C1CCN(C(=O)c2ccccc2F)CC1
cytotoxicity at 10 µM: -5.13%

Cc1nccn1-c1cc(CNC(=O)C2CCCO2)ccn1 (configuration not stated)
cytotoxicity at 10 µM: -7.81%

CCCc1n[nH]c(C2CN(C(=O)c3n[nH]c4ccccc34)CCO2)n1 (configuration not stated)
cytotoxicity at 10 µM: -1.39%

COc1c(CNCCC(=O)NC2CCCC2)c(C(C)C)nn1C
cytotoxicity at 10 µM: -4.41%

CCOc1ccc(CN(CC)C(=O)c2ccc(C)[nH]c2=O)cc1OC
cytotoxicity at 10 µM: -6.83%

Cc1cc(C)n(CC2CCCN2C(=O)c2c[nH]c(=O)c(Cl)c2)n1 (configuration not stated)
cytotoxicity at 10 µM: 1.53%

Cc1cc(NC(=O)CNC2CCCN(c3cccnn3)C2)on1 (configuration not stated)
cytotoxicity at 10 µM: 5.98%

Cc1ccc(N2CCCC(NCC(=O)Nc3cc(C)nn3C)C2)nn1 (configuration not stated)
cytotoxicity at 10 µM: -1.18%

O=C(c1cnc(-c2ncccn2)s1)N1CCCC(n2cccn2)C1 (configuration not stated)
cytotoxicity at 10 µM: -2.85%

COc1ccc(NC(=O)CCc2c(C)nc3cc(O)nn3c2C)cn1
cytotoxicity at 10 µM: -9.21%

CN(Cc1ccco1)C(=O)CN1CCCC(Cn2cncn2)C1 (configuration not stated)
cytotoxicity at 10 µM: -4%

CCCc1n[nH]c(C2CN(C(=O)C3=COCCC3)CCO2)n1 (configuration not stated)
cytotoxicity at 10 µM: -5.04%

CC(C)c1noc(C(C)N2CCN(CCN3CCCC3=O)CC2)n1 (configuration not stated)
cytotoxicity at 10 µM: -10.6%

Cc1ccc(NC2CCN(C(=O)c3c(C)noc3C)CC2)nn1
cytotoxicity at 10 µM: -4.35%

Cc1ccc(C(=O)N2CCCS2(=O)=O)cc1Cl
cytotoxicity at 10 µM: 2.29%

O=C(CCNc1ncccn1)N1CCCC(n2ccnc2)C1 (configuration not stated)
cytotoxicity at 10 µM: 0.289%

Cc1cc(C)n(C2CN(CC(=O)NC3CCOCC3)C2)n1
cytotoxicity at 10 µM: -3.92%

CCOCCC(=O)N1CCCN(Cc2csc(CC)n2)CC1
cytotoxicity at 10 µM: 3.9%

Cc1cnn(CCNCc2nnc(C3CC3)o2)c1
cytotoxicity at 10 µM: -7.89%

CC(C)COC(=O)N1CCC2(CCNC2)C1 (configuration not stated)
cytotoxicity at 10 µM: -10.1%

c1ccc(CN2CCc3ncnc(C4CC4)c3CC2)nc1
cytotoxicity at 10 µM: -138%

c1cc(CNCC2OCCc3cn(CC4CC4)nc32)cs1 (configuration not stated)
cytotoxicity at 10 µM: 2.61%

O=C(NC1COC2(CCN(Cc3cccs3)CC2)C1)c1ccccn1 (configuration not stated)
cytotoxicity at 10 µM: -2.19%

CCOc1cc(CN(C)CC(=O)O)ccc1OC(F)F
cytotoxicity at 10 µM: 7.99%

CNC(=O)c1cc2c(nc1NCC(C)C)CCN(CCOC)CC2
cytotoxicity at 10 µM: -147%

COc1nn(C)c2c1CCCN(C(=O)c1ccc3c(c1)OCO3)C2
cytotoxicity at 10 µM: 13.1%

CCN1CC2(CC1=O)CN(Cc1cnn(C)c1)CCN(C(=O)N(C)C)C2 (configuration not stated)
cytotoxicity at 10 µM: -1.9%

CCc1ccc(CN2C[C@@H](C)C3(CCN(CC(=O)N(C)C)C3=O)C2)o1 (some centres not stated)
cytotoxicity at 10 µM: 1.11%

COc1ccc(CN2CCc3[nH]nc(C(=O)N(C)C)c3C2)cc1
cytotoxicity at 10 µM: 5.18%

CCN1CC2(CC1=O)CN(Cc1ccsc1)CCN(C(=O)C(C)C)C2 (configuration not stated)
cytotoxicity at 10 µM: 5.08%

Cc1cccc(CN2C[C@@H]3COC[C@]3(CNC(=O)N3CCCC3)C2)n1
cytotoxicity at 10 µM: 1.05%

O=C(c1ccc[nH]1)N1C[C@@H]2CC[C@H]1CN(C1Cc3ccccc3C1)C2
cytotoxicity at 10 µM: -1.85%

COCCN1C[C@@H]2CC[C@H]1CN(CC(=O)Nc1ccn(C)n1)C2
cytotoxicity at 10 µM: -8.39%

CCCS(=O)(=O)N1C[C@@H]2C[C@H](C(=O)N3CCN(C)CC3)[C@H](C1)O2
cytotoxicity at 10 µM: 1.47%

CSc1ccccc1C(=O)N1C[C@@H]2CC[C@H]1CN(C(=O)N(C)C)C2
cytotoxicity at 10 µM: -3.99%

Cn1cnc(S(=O)(=O)N2C[C@H]3CC[C@@H](C2)N(Cc2ccccn2)C3)c1
cytotoxicity at 10 µM: 7.27%
